Reference: ChEMBL document CHEMBL1137681, “Design, synthesis and characterization of N9/N7-substituted 6-aminopurines as VEGF-R and EGF-R inhibitors” (Eur J Med Chem, 2009)
Activity calls are given as the source filed them. No cut-off for these calls is given here.

Assays:
[1] = target: RAC-alpha serine/threonine-protein kinase (Homo sapiens) (UniProt P31749); test: Inhibition of AKT1 up to 100 uM
Method in brief: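 Radiometric kinase assay with recombinant AKT1 (50–400 ng) and GSK3(14-27) peptide substrate. Incubated 80 min at 30 °C, stopped with 2% H3PO4, washed with 0.9% NaCl. IC50 from 10 concentrations in singlicate.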

[2] = target: T1, Aurora kinase A (Homo sapiens) (UniProt O14965); test: Inhibition of Aurora A up to 100 uM
T1 sequence (whole entry): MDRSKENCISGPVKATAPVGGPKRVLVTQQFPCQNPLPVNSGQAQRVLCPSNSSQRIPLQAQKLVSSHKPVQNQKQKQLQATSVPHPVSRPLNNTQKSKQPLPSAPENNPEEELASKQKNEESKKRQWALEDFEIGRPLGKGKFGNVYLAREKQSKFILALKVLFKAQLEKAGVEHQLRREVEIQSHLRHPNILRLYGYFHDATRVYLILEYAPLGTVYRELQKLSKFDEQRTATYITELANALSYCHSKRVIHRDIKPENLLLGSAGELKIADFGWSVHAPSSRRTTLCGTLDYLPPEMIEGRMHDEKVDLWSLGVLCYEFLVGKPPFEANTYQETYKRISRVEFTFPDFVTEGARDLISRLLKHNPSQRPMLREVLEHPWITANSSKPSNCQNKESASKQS
Method in brief: (§1)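 Buffer was HEPES-NaOH pH 7.5 with MgCl2, MnCl2, vanadate, DTT, PEG20000 and 1% DMSO. Run 80 min at 30 °C, quenched with 2% H3PO4, NaCl-washed, then scintillation-counted. IC50 fitted from 10 concentrations tested once each.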

[3] = target: Aurora kinase B (Homo sapiens, UniProt Q96GD4); test: Inhibition of Aurora B; method in brief: as §1
[4] = system: Serine/threonine-protein kinase B-raf (Homo sapiens), P15056 [V600E]; test: Inhibition of BRAF V600E mutant
[5] = target: Cyclin-dependent kinase 4/cyclin D1 (Homo sapiens) (UniProt P11802+P24385); test: Inhibition of CDK4/Cyclin D1 up to 100 uM; assay type: protein-complex assay
Method in brief: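 Buffer: HEPES-NaOH pH 7.5, Mg2+/Mn2+, vanadate, DTT, PEG20000, 1% DMSO. Incubated 80 min at 30 °C, stopped with 2% H3PO4, washed with 0.9% NaCl, and counted by scintillation. IC50 from 10 concentrations, singlicate.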

[6] = target: Receptor tyrosine-protein kinase erbB-2 (Homo sapiens, UniProt P04626); test: Inhibition of ERBB2
Method in brief: (§2)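 Buffer: HEPES-NaOH pH 7.5, Mg2+/Mn2+, vanadate, DTT, PEG20000, 1% DMSO. Incubated 30 °C for 80 min, stopped with 2% H3PO4, washed, and scintillation-counted. IC50 from 10 concentrations in singlicate.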

[7] = target: Focal adhesion kinase 1 (Homo sapiens) (UniProt Q05397); test: Inhibition of FAK up to 100 uM; method in brief: as §2
[8] = target: Insulin-like growth factor 1 receptor (Homo sapiens) (UniProt P08069); test: Inhibition of IGF1R up to 100 uM; method in brief: as §2
[9] = target: Proto-oncogene tyrosine-protein kinase Src (Homo sapiens, UniProt P12931); test: Inhibition of SRC
[10] = target: Receptor-type tyrosine-protein kinase FLT3 (Homo sapiens) (UniProt P36888); test: Inhibition of FLT3 up to 100 uM
[11] = target: Insulin receptor (Homo sapiens) (UniProt P06213); test: Inhibition of INSR up to 100 uM
[12] = target: Serine/threonine-protein kinase PLK1 (Homo sapiens) (UniProt P53350); test: Inhibition of PLK1 up to 100 uM
Method in brief: (§3)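 Run in HEPES-NaOH pH 7.5 with MgCl2, MnCl2, orthovanadate, DTT, PEG20000 and 1% DMSO at 30 °C for 80 min. IC50 from 10 concentrations, singlicate.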

[13] = target: Angiopoietin-1 receptor (Homo sapiens, UniProt Q02763); test: Inhibition of TIE2
[14] = target: Casein kinase II subunit alpha (Homo sapiens) (UniProt P68400); test: Inhibition of CK2alpha1; method in brief: as §3
[15] = target: T2, NUAK family SNF1-like kinase 1 (Homo sapiens) (UniProt O60285); test: Inhibition of ARK5 up to 100 uM
T2 sequence (whole entry): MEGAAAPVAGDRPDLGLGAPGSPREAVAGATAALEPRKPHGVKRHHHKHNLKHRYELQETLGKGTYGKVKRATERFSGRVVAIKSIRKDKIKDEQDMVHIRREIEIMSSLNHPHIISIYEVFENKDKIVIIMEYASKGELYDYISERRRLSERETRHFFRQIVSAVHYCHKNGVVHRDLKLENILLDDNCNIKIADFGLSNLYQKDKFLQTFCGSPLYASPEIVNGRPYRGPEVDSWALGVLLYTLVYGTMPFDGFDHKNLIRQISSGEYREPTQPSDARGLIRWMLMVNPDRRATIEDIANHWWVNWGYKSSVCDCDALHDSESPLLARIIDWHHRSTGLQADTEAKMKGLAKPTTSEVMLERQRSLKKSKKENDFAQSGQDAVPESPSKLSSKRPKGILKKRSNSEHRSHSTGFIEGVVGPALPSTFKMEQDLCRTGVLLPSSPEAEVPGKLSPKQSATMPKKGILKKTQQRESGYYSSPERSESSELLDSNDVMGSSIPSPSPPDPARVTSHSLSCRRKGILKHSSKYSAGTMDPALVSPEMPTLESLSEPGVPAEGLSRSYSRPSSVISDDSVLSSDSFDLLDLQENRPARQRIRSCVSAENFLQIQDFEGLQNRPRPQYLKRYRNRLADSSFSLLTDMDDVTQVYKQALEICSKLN

[16] = target: Epidermal growth factor receptor (Homo sapiens, UniProt P00533); test: Inhibition of EGFR

Sequence of Receptor-type tyrosine-protein kinase FLT3 (Homo sapiens) (P36888 whole entry): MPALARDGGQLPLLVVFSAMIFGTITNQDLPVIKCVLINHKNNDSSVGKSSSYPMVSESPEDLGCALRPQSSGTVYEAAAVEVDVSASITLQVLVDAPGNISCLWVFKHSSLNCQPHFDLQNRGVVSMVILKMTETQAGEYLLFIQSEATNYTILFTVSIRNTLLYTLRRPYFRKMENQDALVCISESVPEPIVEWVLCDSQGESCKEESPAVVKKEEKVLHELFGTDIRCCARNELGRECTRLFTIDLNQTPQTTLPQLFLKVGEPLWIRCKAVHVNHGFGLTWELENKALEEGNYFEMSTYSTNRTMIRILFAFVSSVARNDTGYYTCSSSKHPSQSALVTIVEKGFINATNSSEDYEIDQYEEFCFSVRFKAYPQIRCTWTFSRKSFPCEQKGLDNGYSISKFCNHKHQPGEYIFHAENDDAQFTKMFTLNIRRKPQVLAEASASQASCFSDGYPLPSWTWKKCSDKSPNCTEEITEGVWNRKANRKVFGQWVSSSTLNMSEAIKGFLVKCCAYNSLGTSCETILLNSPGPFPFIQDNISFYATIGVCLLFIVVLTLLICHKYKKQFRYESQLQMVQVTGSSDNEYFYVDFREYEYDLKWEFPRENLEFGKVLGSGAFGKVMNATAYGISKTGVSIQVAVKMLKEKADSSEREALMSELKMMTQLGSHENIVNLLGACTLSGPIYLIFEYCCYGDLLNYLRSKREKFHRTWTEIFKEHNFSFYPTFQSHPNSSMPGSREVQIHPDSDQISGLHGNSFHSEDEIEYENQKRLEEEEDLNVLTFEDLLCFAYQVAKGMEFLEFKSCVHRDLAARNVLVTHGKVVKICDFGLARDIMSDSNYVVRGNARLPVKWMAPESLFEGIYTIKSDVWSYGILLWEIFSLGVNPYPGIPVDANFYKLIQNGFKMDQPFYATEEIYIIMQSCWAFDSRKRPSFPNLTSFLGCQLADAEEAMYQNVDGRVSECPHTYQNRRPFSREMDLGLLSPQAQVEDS
Sequence of RAC-alpha serine/threonine-protein kinase (Homo sapiens) (P31749 whole entry): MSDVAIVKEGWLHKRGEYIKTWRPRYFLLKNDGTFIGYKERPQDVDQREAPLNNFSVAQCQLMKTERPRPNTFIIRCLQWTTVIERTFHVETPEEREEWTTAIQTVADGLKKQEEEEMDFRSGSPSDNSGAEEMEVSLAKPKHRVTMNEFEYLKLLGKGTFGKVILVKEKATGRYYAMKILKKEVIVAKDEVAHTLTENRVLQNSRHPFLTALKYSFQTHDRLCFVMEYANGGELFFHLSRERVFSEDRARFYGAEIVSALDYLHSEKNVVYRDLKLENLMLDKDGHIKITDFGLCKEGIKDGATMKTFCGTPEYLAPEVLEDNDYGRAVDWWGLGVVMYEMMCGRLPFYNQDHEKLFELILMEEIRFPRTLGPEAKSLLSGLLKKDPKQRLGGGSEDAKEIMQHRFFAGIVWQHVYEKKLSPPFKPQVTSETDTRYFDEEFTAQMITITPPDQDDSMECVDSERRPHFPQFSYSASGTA
Sequence of Insulin receptor (Homo sapiens) (P06213 28-758 limits assumed): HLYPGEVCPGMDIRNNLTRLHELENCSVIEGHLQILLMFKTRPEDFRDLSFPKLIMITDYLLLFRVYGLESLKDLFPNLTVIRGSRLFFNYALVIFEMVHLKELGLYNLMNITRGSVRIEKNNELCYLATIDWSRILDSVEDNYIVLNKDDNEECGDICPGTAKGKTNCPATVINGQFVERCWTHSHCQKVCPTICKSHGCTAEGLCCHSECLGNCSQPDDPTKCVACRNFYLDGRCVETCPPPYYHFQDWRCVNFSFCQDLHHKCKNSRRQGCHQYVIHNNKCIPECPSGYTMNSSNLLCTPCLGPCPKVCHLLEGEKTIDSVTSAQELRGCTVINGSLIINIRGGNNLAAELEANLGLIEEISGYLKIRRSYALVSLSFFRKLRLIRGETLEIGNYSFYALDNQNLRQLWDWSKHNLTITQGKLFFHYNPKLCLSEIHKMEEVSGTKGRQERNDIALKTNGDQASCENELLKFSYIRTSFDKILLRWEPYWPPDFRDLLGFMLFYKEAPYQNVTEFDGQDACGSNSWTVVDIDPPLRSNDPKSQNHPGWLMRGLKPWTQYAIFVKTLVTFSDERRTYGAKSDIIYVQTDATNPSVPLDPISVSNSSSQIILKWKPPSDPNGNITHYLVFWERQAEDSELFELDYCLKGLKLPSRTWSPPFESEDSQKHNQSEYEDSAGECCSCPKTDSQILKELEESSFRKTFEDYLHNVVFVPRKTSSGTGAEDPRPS
Sequence of Insulin receptor (Homo sapiens) (P06213 763-1382 limits assumed): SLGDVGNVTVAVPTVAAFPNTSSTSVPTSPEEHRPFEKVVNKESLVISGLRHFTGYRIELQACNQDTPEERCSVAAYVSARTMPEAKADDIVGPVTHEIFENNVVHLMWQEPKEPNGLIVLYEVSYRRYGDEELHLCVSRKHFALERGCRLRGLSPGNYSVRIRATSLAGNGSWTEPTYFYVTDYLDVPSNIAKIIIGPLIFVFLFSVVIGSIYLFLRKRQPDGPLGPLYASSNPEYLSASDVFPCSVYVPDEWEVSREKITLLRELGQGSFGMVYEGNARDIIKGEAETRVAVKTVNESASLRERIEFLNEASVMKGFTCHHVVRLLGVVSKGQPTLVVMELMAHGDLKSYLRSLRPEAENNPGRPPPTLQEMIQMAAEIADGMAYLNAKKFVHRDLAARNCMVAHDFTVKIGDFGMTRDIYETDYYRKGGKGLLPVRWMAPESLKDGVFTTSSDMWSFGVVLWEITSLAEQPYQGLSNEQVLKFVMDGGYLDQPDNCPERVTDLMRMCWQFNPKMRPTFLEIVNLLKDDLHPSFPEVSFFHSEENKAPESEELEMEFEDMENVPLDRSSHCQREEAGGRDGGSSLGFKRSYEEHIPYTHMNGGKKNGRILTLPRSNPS
Sequence of Proto-oncogene tyrosine-protein kinase Src (P12931 2-536 limits assumed): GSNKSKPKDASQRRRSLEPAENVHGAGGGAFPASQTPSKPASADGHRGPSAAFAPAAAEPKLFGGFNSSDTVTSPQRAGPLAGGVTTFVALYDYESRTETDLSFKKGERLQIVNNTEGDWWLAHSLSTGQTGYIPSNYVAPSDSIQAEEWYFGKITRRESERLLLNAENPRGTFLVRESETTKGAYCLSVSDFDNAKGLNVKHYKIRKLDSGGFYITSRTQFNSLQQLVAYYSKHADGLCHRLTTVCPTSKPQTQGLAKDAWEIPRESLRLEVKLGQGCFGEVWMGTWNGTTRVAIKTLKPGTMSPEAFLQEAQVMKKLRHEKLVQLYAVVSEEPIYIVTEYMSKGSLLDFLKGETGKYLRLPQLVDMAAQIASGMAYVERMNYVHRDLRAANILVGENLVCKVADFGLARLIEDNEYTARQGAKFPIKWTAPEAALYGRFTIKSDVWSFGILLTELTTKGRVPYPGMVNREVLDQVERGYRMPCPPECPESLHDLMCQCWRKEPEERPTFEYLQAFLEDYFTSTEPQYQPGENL
Sequence of Receptor tyrosine-protein kinase erbB-2 (P04626 whole entry): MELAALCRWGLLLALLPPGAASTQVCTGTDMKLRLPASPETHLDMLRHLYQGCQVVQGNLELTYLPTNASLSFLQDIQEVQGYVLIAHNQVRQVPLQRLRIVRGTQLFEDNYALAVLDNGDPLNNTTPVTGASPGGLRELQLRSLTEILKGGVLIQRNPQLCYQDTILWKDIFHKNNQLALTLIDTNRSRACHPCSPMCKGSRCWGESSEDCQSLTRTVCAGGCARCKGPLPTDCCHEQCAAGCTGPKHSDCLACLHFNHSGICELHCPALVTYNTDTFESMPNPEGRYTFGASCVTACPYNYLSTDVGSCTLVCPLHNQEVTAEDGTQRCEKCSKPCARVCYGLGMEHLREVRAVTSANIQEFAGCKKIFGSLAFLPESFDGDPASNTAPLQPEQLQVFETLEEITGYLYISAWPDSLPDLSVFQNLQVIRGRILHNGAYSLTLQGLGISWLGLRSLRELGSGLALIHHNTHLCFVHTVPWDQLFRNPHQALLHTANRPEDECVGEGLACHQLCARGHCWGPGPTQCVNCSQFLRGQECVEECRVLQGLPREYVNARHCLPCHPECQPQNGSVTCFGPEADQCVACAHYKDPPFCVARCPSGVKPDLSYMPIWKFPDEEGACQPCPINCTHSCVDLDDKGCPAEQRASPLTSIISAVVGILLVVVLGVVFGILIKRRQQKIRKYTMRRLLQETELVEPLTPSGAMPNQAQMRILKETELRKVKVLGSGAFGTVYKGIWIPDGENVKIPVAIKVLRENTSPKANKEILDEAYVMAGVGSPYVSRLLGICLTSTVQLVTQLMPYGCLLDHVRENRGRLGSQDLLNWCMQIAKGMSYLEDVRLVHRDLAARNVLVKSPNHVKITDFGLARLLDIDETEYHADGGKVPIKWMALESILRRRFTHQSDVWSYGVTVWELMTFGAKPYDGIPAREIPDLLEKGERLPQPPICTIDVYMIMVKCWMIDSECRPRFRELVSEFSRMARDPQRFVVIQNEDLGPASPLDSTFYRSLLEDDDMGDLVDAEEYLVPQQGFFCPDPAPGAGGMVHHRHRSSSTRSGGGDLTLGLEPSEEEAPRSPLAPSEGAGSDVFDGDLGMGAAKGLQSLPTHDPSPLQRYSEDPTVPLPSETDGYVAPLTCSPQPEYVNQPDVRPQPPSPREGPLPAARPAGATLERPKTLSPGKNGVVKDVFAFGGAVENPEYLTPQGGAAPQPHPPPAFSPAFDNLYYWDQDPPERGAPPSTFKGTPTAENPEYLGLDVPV
Sequence of Casein kinase II subunit alpha (Homo sapiens) (P68400 whole entry, looked up): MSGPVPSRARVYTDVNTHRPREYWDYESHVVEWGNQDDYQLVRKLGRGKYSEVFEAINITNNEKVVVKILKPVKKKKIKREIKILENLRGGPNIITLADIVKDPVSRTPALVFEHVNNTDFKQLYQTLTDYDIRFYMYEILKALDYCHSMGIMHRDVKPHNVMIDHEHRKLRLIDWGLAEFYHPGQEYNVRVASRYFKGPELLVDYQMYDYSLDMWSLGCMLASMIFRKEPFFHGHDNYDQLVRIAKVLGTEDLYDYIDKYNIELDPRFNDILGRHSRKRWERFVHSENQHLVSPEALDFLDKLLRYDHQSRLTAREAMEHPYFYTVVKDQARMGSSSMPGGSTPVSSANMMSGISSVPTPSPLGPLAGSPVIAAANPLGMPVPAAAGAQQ

Row | Structure (SMILES) | inhibition [1] | inhibition [2] | inhibition [3] | inhibition [4] | inhibition [5] | inhibition [6] | inhibition [7] | inhibition [8] | inhibition [9] | inhibition [10] | inhibition [11] | inhibition [12] | inhibition [13] | inhibition [14] | inhibition [15] | IC50 [16] [µM] | inhibition [16] | further results
1 | Nc1ncnc2ncn(CC(=O)c3ccccc3)c12 | inactive | inactive | inactive | inactive | inactive | inactive | inactive | inactive | inactive | inactive | inactive | inactive | inactive | inactive | inactive | – | – | –
2 | Nc1ncnc2c1ncn2CC(=O)c1ccccc1 | inactive | inactive | inactive | inactive | inactive | – | inactive | inactive | – | inactive | inactive | inactive | – | inactive | inactive | 75 | – | –
3 | Nc1ncnc2c1ncn2CC(=O)c1ccccn1 | inactive | inactive | inactive | inactive | inactive | inactive | inactive | inactive | inactive | inactive | inactive | inactive | inactive | inactive | inactive | 89 | – | –
4 | Nc1ncnc2c1ncn2CC(=O)c1cccnc1 | inactive | inactive | inactive | inactive | inactive | inactive | inactive | inactive | – | inactive | inactive | inactive | inactive | inactive | inactive | 93 | – | IC50 [9]: 75 µM
5 | Nc1ncnc2ncn(CC(=O)c3c[nH]c4ccccc34)c12 | inactive | inactive | inactive | inactive | inactive | inactive | inactive | inactive | – | inactive | inactive | inactive | – | inactive | inactive | – | – | IC50 [13]: 95 µM
6 | COc1ncnc2ncn(CC(=O)c3ccccc3)c12 | inactive | inactive | inactive | inactive | inactive | inactive | inactive | inactive | inactive | inactive | inactive | inactive | inactive | inactive | inactive | – | inactive | –
7 | Nc1ncnc2c1ncn2CC(=O)c1c[nH]c2ccccc12 | inactive | inactive | – | – | inactive | – | inactive | inactive | inactive | inactive | inactive | inactive | – | inactive | inactive | 35 | – | IC50 [3]: 69 µM; IC50 [6]: 95 µM; IC50 [13]: 85 µM
8 | CN(C)c1ncnc2c1ncn2CC(=O)c1c[nH]c2ccccc12 | inactive | inactive | inactive | inactive | inactive | inactive | inactive | inactive | inactive | inactive | inactive | inactive | inactive | inactive | inactive | – | inactive | –
9 | COc1ncnc2c1ncn2CC(=O)c1ccccc1 | inactive | inactive | inactive | inactive | inactive | inactive | inactive | inactive | inactive | inactive | inactive | inactive | inactive | inactive | inactive | – | inactive | –
